ChEMBL document CHEMBL1129978, “Effect of structural modification of enol-carboxamide-type nonsteroidal antiinflammatory drugs on COX-2/COX-1 selectivity” (J Med Chem, 1997)

Assays:
[1] = biological target: T1, Prostaglandin G/H synthase 1 (Homo sapiens, UniProt P23219); assay: Inhibition of human Prostaglandin G/H synthase 1 at 1 ug/mL expressed as mean percent inhibition of control PGE-2 production
How it was run: (§1)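 Human COX-1 and COX-2 genes expressed in a baculovirus system; microsomes prepared from High Five insect cells and used as the enzyme source. Activity read as PGE2 production. Each dose run in duplicate wells within each experiment, and values given as mean percent inhibition of control PGE2.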

[2] = biological target: T1, Prostaglandin G/H synthase 1; assay: Inhibition of human Prostaglandin G/H synthase 1 at 10 ug/mL expressed as mean percent inhibition of control PGE-2 production; how it was run: as §1
[3] = biological target: T1, Prostaglandin G/H synthase 1; assay: Inhibition of human Prostaglandin G/H synthase 1 at 0.1 ug/mL expressed as mean percent inhibition of control PGE-2 production; how it was run: as §1

T1 sequence (P23219 whole entry): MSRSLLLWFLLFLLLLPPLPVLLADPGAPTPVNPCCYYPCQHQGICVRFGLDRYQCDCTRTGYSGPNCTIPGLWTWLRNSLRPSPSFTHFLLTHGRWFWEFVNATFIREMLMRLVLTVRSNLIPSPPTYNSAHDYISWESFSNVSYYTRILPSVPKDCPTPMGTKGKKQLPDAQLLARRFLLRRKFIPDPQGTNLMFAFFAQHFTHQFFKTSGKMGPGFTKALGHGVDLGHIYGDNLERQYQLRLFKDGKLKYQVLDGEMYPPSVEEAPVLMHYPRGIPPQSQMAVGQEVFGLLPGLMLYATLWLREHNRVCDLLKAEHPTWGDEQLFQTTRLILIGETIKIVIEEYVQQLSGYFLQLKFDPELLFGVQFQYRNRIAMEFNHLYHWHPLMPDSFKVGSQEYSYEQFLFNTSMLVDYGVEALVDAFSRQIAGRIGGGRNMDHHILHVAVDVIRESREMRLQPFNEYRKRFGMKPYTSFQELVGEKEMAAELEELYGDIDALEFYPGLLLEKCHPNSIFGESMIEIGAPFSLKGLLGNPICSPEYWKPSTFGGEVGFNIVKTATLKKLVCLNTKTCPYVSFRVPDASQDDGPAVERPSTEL

Row | Compound | inhibition [1] [%] | inhibition [2] [%] | inhibition [3] [%]
1 | Cc1cc2c(o1)C(O)=C(C(=O)Nc1ncc(C)s1)N(C)S2(=O)=O | -7 | 1 | -8
2 | Cc1cnc(N/C(O)=C2\C(=O)N(Cc3ccccc3)C(=O)c3ccc(Cl)cc32)s1 | 35 | 83 | 8
3 | Cc1cc2c(s1)S(=O)(=O)N(C)C(C(=O)Nc1nccs1)=C2O | 5 | – | 1
4 | CN1C(C(=O)Nc2nc(C(F)(F)F)cs2)=C(O)c2ccccc2S1(=O)=O | 19 | 72 | 8
5 | Cc1cnc(NC(=O)C2=C(O)c3ccccc3SC2(C)C)s1 | 11 | 16 | –
6 | CCn1c2c(c3ccccc31)S(=O)(=O)N(C)C(C(=O)Nc1nccs1)=C2O | -1 | 81 | –
7 | Cn1c(C(=O)Nc2ccccn2)c(O)c2ccccc2c1=O | -3 | 19 | –
8 | CN1C(C(=O)Nc2nccs2)=C(O)c2c(c3cc(Cl)ccc3n2C)S1(=O)=O | 80 | 95 | 16
9 | Cc1cnc(NC(=O)C2=C(O)c3ccccc3SC2)s1 | 29 | 35 | 16
10 | CN1C(C(=O)Nc2ccccc2)=C(O)c2ccc3ccccc3c2S1(=O)=O | 64 | 88 | 4
11 | Cc1cnc(NC(=O)C2=C(O)c3sc4cc(Cl)ccc4c3S(=O)(=O)N2C)s1 | 100 | 100 | 58
12 | CN1C(C(=O)Nc2ccccc2)=C(O)c2c(ccc3ccccc23)S1(=O)=O | -5 | 18 | –
13 | COc1ccc2c(c1)C(O)=C(C(=O)Nc1ncc(C)s1)N(C)S2(=O)=O | – | – | -1
14 | CN1C(C(=O)Nc2ccccn2)=C(O)c2c(c3cc(Cl)ccc3n2C)S1(=O)=O | 28 | 90 | –
15 | CN1C(C(=O)Nc2nccs2)=C(O)c2ccccc2S1(=O)=O | 17 | 51 | –
16 | CN1C(C(=O)Nc2ccccc2)=C(O)c2c(c3cc(Cl)ccc3n2C)S1(=O)=O | 10 | – | 1

More lines, now with the values ahead:

Row | inhibition [1] [%] | inhibition [2] [%] | inhibition [3] [%] | Compound
17 | 5 | – | -9 | Cc1ccc2c(c1)C(O)=C(C(=O)Nc1ccccn1)N(C)S2(=O)=O
18 | 97 | 97 | 33 | CN1C(O)=C(C(=O)Nc2ccc(Br)cc2)c2cc(Cl)ccc2S1(=O)=O
19 | -8 | -1 | -1 | Cc1ccc2c(c1)C(O)=C(C(=O)Nc1ccccc1)N(C)S2(=O)=O
20 | 89 | 100 | 27 | CN1C(O)=C(C(=O)Nc2ccc(Br)cc2)c2ccc(Cl)cc2S1(=O)=O
21 | 11 | 64 | -3 | CN1C(O)=C(C(=O)Nc2nccs2)c2cc3ccccc3cc2S1(=O)=O
22 | 18 | 66 | 3 | Cc1cnc(NC(=O)C2=C(O)N(C)S(=O)(=O)c3ccccc32)s1
23 | 14 | 43 | 3 | CN1C(C(=O)Nc2ccccn2)=C(O)c2cc(Cl)ccc2S1(=O)=O
24 | 11 | 27 | 0 | CN1C(C(=O)Nc2ccccn2)=C(O)c2cc(F)ccc2S1(=O)=O
25 | 29 | 45 | 18 | Cc1ccc2c(c1)S(=O)(=O)N(C)C(C(=O)Nc1ccccn1)=C2O
26 | 73 | 97 | 22 | CN1C(O)=C(C(=O)Nc2ccc(F)cc2F)c2cc(F)ccc2S1(=O)=O
27 | 23 | 18 | 6 | CN1C(C(=O)Nc2ccc(Cl)cc2)=C(O)c2cc(Cl)ccc2S1(=O)=O
28 | 53 | 96 | – | CN1C(O)=C(C(=O)Nc2ccccn2)c2cc(Cl)ccc2S1(=O)=O
29 | -10 | 25 | – | CN1C(C(=O)Nc2ccccn2)=C(O)c2c(ccc3ccccc23)S1(=O)=O
